APJ antag = APJ receptor antagonism. P35414. CHO-K1 APJ beta-arrestin complementation, luminescence. inhibition, % at 20 µM. AID 2521. 330,000 tested, 0.32% active;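 active means inhibition above about 40% at 20 µM, limit read from the data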;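 further: cells challenged with 10 nM apelin-13 agonist together with compound; plate controls were apelin-13 plus DMSO wells for no effect and DMSO wells lacking apelin-13 for full effect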
EBI2 antag = EBI2 (human) antagonism. inhibition, % at 5 µM. 360,000 tested, 0.81% active. AID 651636. P32249. EBI2 beta-arrestin recruitment, luminescence, 7a,25-OHC stimulated; in the data active means inhibition above about 38%;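 further: enzyme fragment complementation signal reports receptor beta-arrestin coupling in cells; 0% = agonist plus DMSO wells and 100% = wells without agonist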
Target sequence (P32249 whole entry, looked up, the tested form may be a part): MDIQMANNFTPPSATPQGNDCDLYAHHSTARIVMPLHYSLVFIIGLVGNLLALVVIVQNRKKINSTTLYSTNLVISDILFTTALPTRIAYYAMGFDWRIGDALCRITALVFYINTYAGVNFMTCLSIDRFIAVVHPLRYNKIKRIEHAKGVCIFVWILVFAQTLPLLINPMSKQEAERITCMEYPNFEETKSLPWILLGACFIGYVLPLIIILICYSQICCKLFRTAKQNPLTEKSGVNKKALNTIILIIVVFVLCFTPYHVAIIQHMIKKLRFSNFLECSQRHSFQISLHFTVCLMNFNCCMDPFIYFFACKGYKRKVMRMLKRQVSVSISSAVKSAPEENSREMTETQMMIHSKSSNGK
APJ ag = APJ receptor agonism | CHO-K1 APJ PathHunter beta-arrestin, luminescence; 0% DMSO wells, 100% apelin | activation, % at 20 µM | 330,000 tested, 0.11% active | AID 2520;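 active means activation more than six SD over the plate average, tested at 20 µM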;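 further: 0% = DMSO alone and 100% = apelin-13 at 10 nM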
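Assay system: engineered CHO-K1 APJ arrestin reporter cells; Amount: 1000 CHO-K1 reporter cells seeded per well; Dosing: one dose, 20 µM compound, 1% DMSO; Times: compound stimulation 90 min at 25 °C, detection 60 min; Measured by: luminescent beta-gal fragment complementation, chemiluminescent substrate; Read-out: APJ–arrestin association signal; Controls: DMSO vs Apelin-13 10 nM.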
CXCR6 block = blocks human CXCR6 beta-arrestin recruitment | inhibition, % at 20 µM | CHO-K1 PathHunter CXCR6 beta-arrestin, luminescence | 360,000 tested, 0.36% active; in the data active means inhibition above about 34%, passing the limit was not always enough;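 further: antagonist mode with CXCL16 agonist at 10 nM final; 0% = 10 nM CXCL16 with DMSO and 100% = unstimulated wells without agonist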
CCR6 antag = CCR6 (human) receptor antagonism; P51684; CHO-K1 CCR6 PathHunter beta-arrestin, luminescence, CCL20-stimulated; inhibition, % at 20 µM; 340,000 tested, 0.49% active;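 active means compounds whose inhibition of the agonist-driven luminescence signal at 20 µM reaches about 50%, limit read from the data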;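 further: cells stimulated with CCL20 at 14 nM final; plate controls were DMSO with CCL20 for no effect and DMSO without agonist for full effect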
APJ antag conf = confirmation of human APJ apelin receptor antagonists. 950 tested, 66% active. inhibition, % at 20 µM. APJ beta-arrestin recruitment, luminescence, antagonist mode. shares compounds with APJ antag; in the data active means inhibition above about 50%
An asterisk follows results filed as active; nt = no result shown. Compounds with a hit are over-represented: about 1.5% of the library has one in this group of screens.

SMILES | APJ antag | EBI2 antag | APJ ag | CXCR6 block | CCR6 antag | APJ antag conf
Cc1ccc(C(=O)COC(=O)CNS(=O)(=O)c2ccccc2)cc1[N+](=O)[O-] | 48* | 9 | -16 | 18 | 80* | 86*
COc1ccc(-c2csc(NC(=S)NC(=O)/C=C/c3ccc(C(C)C)cc3)n2)cc1OC | 41* | -3 | -12 | 22 | 17 | 44
CNC[C@H](CC1CCCCC1)NC[C@H](Cc1ccccc1)NCCC12CC3CC(CC(C3)C1)C2 | 44* | 7 | -3 | 36 | nt | 39
CC(=O)c1ccc(N2CCN(C(=O)/C=C/c3cccs3)CC2)cc1 | -10 | 15 | -4 | -2 | 6 | nt
Cc1ccc(S(=O)(=O)N2CCC(C(=O)OCC(=O)N(Cc3ccccc3)C(C)C)CC2)cc1C | nt | -2 | nt | 3 | nt | nt
CC(=O)Nc1ccc(C(=O)OCC(=O)c2ccc(C)c([N+](=O)[O-])c2)cc1 | 10 | -6 | -5 | -5 | 23 | nt
COc1ccc([C@H]2CC(=O)C=C(c3ccc(O)cc3)C2)cc1OC | 5 | 18 | -3 | 1 | 5 | nt
O=C(c1cc(-c2ccccc2Cl)on1)N1CCCC1 | 10 | 3 | -2 | -1 | 22 | nt
O=C(CCN1N=C(c2ccccc2)CCC1=O)NCC1CCCO1 (centres undefined) | 26 | -3 | -4 | 2 | 8 | nt
O=C(Nc1ccc(F)c(Cl)c1)c1cncs1 | -21 | -3 | -3 | -5 | 21 | nt
CCCC(/C=C/c1ccc(OC(C)=O)cc1)=C1/c2ccccc2C(=O)N1c1ccccc1 | 8 | 8 | -4 | 8 | 9 | nt
COCC(=O)N1CCC(c2nc3ccccc3[nH]2)CC1 | nt | -8 | nt | 3 | nt | nt
CCn1c(CO)nc2c1c(=O)[nH]c(=O)n2Cc1ccccc1 | 53* | 15 | -7 | 46* | 64* | 84*
N#CC(C(=S)Nc1ccccc1)c1nc2ccccc2[nH]1 (centres undefined) | 24 | 2 | -3 | -4 | 30 | nt
COc1cccc(OCc2nc3ccccc3c(=O)n2N)c1 | 43* | -14 | -2 | 2 | -11 | -32
COc1cc(C(=O)NNC(=O)c2cccn2C)cc(OC)c1OC | -4 | 2 | -2 | 0 | 6 | nt
C/C(=N\O)C(=O)C(CN1CCCCC1)CN1CCCCC1 | 42* | -5 | -1 | 24 | 51* | 23
Cc1ccc(NC(=O)Cn2nnc(C(=O)Nc3ccc(C)c(C)c3)c2N)cc1 | 55* | 2 | 0 | 8 | 2 | 37
CCC(=O)/C=C1/Sc2ccc(OC)cc2N1CCO | 3 | 0 | -3 | 0 | 20 | nt
CC(C)(C)c1cc(Cl)c(O)c(NC(=S)NC(=O)c2cccnc2)c1 | 67* | 19 | -9 | 40* | 52* | 78*
Cc1ccccc1NC(=O)c1ccc(Nc2c([N+](=O)[O-])cc([N+](=O)[O-])c3ccccc23)cc1 | 57* | 22 | -5 | 42* | 60* | 90*
CC(C)C(NC(=O)C1CCCCC1)C(=O)NCCc1ccccc1 (centres undefined) | 41* | 9 | -6 | 28 | 31 | 43
CC(C)(CC(=O)O)CC(=O)N1CCN(c2nc3cc(Cl)ccc3s2)CC1 | 7 | -10 | -3 | 3 | -1 | nt
CC(C)Oc1cccc(C(=O)NC(=S)Nc2cccc(C(F)(F)F)c2)c1 | 20 | 10 | -5 | 17 | nt | nt
Cc1cc2nc3n(c2cc1C)CCCN3 | 9 | -2 | 0 | -5 | 8 | nt
SMILES | APJ antag | EBI2 antag | APJ ag | CXCR6 block | CCR6 antag | APJ antag conf
COc1ccc(N=C2C(=O)Nc3ccc(C)c(Br)c32)cc1 | 89* | 32 | -19 | 82* | 105* | 159*
COc1cc(C2NC(=O)N(C)C(C)=C2C(=O)OCc2ccccc2)cc(Br)c1O (centres undefined) | 10 | -7 | 1 | 0 | 10 | nt
COC(=O)C1NN=C(C(=O)c2ccc(Cl)cc2)C1c1ccc(OC)cc1 (centres undefined) | 65* | 12 | -10 | 27 | 58* | 81*
CC(C)CNC(=O)c1cc(S(=O)(=O)N2CCOCC2)ccc1N1CCCC1 | 5 | 5 | -1 | -6 | 4 | nt
CC(=O)NC(Cc1ccc(O)cc1)C(=O)NN (centres undefined) | 7 | -5 | -3 | -4 | -4 | nt
COc1cc(/C=C/C(=O)NC(=O)c2ccccc2O)ccc1OC(C)=O | -62 | -2 | -3 | 8 | 3 | nt
O=C(NCCS(=O)(=O)c1ccc(Br)cc1)c1ccccc1 | 9 | -6 | -10 | -15 | 1 | nt
CCOC(=O)[C@H]1[C@H]2COc3cc(OC)ccc3[C@@H]2N2C(=O)[C@@H](CO)NC(=O)[C@@]12C | 51* | nt | -9 | nt | nt | 88*
COC(=O)c1ccc(NC(=O)C2CCCN2C(=O)OCc2ccccc2)cc1 (centres undefined) | -1 | 18 | 0 | -1 | 6 | nt
COc1cccc(/C=C/c2ccc3cccc(O)c3n2)c1 | 45* | 35 | -11 | 35 | 62* | 88*
NC(=O)C1CCN(C(=O)c2ccc(NS(=O)(=O)c3ccc(F)c(F)c3)cc2)CC1 | 5 | -12 | -3 | 6 | -10 | nt
COc1cc(C(=O)N/N=C(\c2ccccc2)c2ccccn2)cc(OC)c1OC | 43* | 17 | 0 | 63* | 90* | 73*
O=c1c(N=Nc2ccc(O)cc2)c(-c2ccccc2)[nH]n1-c1ccc([N+](=O)[O-])cc1 | 54* | 34 | -6 | 37 | 52* | 43
Cc1ccc(C(=O)COC(=O)c2cnccn2)cc1C | 1 | nt | -1 | nt | nt | nt
O=[N+]([O-])c1ccc(Sc2cccc3cccnc23)cc1 | -4 | 4 | -3 | 0 | -8 | nt
COc1ccc(-n2nnnc2C(c2cc3ccccc3o2)N2CCN(C/C=C/c3ccccc3)CC2)cc1 (centres undefined) | nt | 39 | nt | 5 | nt | nt
COc1ccc(CN2C(=O)C(C)Nc3ncnc(N4CCN(c5ccccc5)CC4)c32)cc1 (centres undefined) | 68* | 33 | -12 | 68* | 80* | 115*
COc1ccc(N2CCOCC2)c(NC(=O)c2ccc3c(c2)OCO3)c1 | 51* | -4 | -1 | 1 | 20 | 30
Cc1ccc(C)c(S(=O)(=O)Nc2ccc(O)c(C(=O)O)c2)c1 | 48* | -5 | 0 | 4 | -3 | 36
CCOC(=O)[C@]12CCCC=C1N(Cc1ccco1)C(=O)[C@H](CC(=O)NCc1cccc3ccccc13)C2 | nt | 11 | nt | 15 | nt | nt
O=C(CN1C(=O)C2C3CCC(C3)C2C1=O)OCC(=O)c1cccc([N+](=O)[O-])c1 (centres undefined) | 61* | 22 | -12 | 37 | 62* | 89*
COc1ccc(/C=N\Nc2ccc([N+](=O)[O-])cc2)c(C(=O)O)c1OC | 47* | -4 | -5 | 15 | 24 | 60*
Cc1c(C(=O)N2CCN(C/C=C/c3ccccc3)CC2)oc2c(F)cccc12 | -8 | 32 | -4 | 3 | 13 | nt

Assay outcomes deposited in PubChem by Sanford-Burnham Center for Chemical Genomics.
